Calls of active or inactive are those of the source. The rule behind the calls is not given here.

The record followed here is ChEMBL document CHEMBL1135962, “The first synthesis and antifungal activities of 9-methoxystrobilurin-type beta-substituted beta-methoxyacrylate” (2002).

The subject of experiment [1] is Aspergillus fumigatus. The experiment in a line: Compound was evaluated for antifungal activity against Aspergillus fumigatum R-1301 as diameter of inhibition zone at a concentration 0.1 ug/disk. The experiment is classed as functional. The procedure, abridged: (§1)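 Disk-diffusion assay against the fungal strain named in the line. Inhibition-zone diameter was measured after 48 h incubation and is the mean of two samples. Scoring codes used: not effective, slightly effective, incomplete inhibition.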

In experiment [2] the test system is Aspergillus fumigatus. Put plainly: Compound was evaluated for antifungal activity against Aspergillus fumigatum R-1301 as diameter of inhibition zone at a concentration 1 ug/disk. It is filed as functional. The procedure, abridged:
as §1

Experiment [3] has as its system Aspergillus fumigatus. Put plainly: Compound was evaluated for antifungal activity against Aspergillus fumigatum R-1301 as diameter of inhibition zone at a concentration 10 ug/disk. It is filed as functional. The procedure, abridged: as §1
The test system of experiment [4] is Candida albicans. The experiment in a line: Compound was evaluated for antifungal activity against Candida albicans IFO 1594 as diameter of inhibition zone at a concentration 0.1 ug/disk; SE means slightly effective. The experiment is classed as functional, organism-based. Summed up:
as §1

Experiment [5] relates to Candida albicans. Put plainly: Compound was evaluated for antifungal activity against Candida albicans IFO 1594 as diameter of inhibition zone at a concentration 1 ug/disk and showed incomplete inhibition. The experiment is classed as functional. Summed up:
as §1

Experiment [6] concerns Candida albicans. The experiment in a line: Compound was evaluated for antifungal activity against Candida albicans IFO 1594 as diameter of inhibition zone at a concentration 10 ug/disk and showed incomplete inhibition. It is filed as functional. Summed up: as §1
The test system of experiment [7] is Fusarium solani. Put plainly: Compound was evaluated for antifungal activity against Fusarium solani R-2800 as diameter of inhibition zone at a concentration 0.1 ug/disk; NE means not effective. It is filed as functional, organism-based. Summed up:
as §1

Experiment [8] deals with Fusarium solani. Put plainly: Compound was evaluated for antifungal activity against Fusarium solani R-2800 as diameter of inhibition zone at a concentration 1 ug/disk; NE means not effective. It is filed as functional, organism-based. Summed up: as §1
Experiment [9] relates to Fusarium solani. Put plainly: Compound was evaluated for antifungal activity against Fusarium solani R-2800 as diameter of inhibition zone at a concentration 10 ug/disk; NE means not effective. The experiment is classed as functional, organism-based. The procedure, abridged:
as §1

The subject of experiment [10] is Penicillium citrinum. Put plainly: Compound was evaluated for antifungal activity against penicillium ctrinum R-3703 as diameter of inhibition zone at a concentration 10 ug/disk. It is filed as functional. Summed up:
as §1

Experiment [11] deals with Penicillium citrinum. Put plainly: Compound was evaluated for antifungal activity against penicillium ctrinum R-3703 as diameter of inhibition zone at a concentration 0.1 ug/disk and showed incomplete inhibition. The experiment is classed as functional. Summed up: as §1
Experiment [12] deals with Penicillium citrinum. Put plainly: Compound was evaluated for antifungal activity against penicillium ctrinum R-3703 as diameter of inhibition zone at a concentration 1 ug/disk and showed incomplete inhibition. It is filed as functional. Summed up:
as §1

The subject of experiment [13] is Saccharomyces cerevisiae. The experiment in a line: Compound was evaluated for antifungal activity against Saccharomyces cerevisiae IAM 4861 as diameter of inhibition zone at a concentration 10 ug/disk and showed incomplete inhibition. It is filed as functional. The procedure, abridged:
as §1

The test system of experiment [14] is Saccharomyces cerevisiae. Put plainly: Compound was evaluated for antifungal activity against Saccharomyces cerevisiae IAM 4861 as diameter of inhibition zone at a concentration 0.1 ug/disk and showed incomplete inhibition. The experiment is classed as functional. The procedure, abridged:
as §1

Experiment [15] relates to Saccharomyces cerevisiae. Put plainly: Compound was evaluated for antifungal activity against Saccharomyces cerevisiae IAM 4861 as diameter of inhibition zone at a concentration 1 ug/disk and showed incomplete inhibition. It is filed as functional. Summed up:
as §1

`CO\C=C(C(=O)OC)/C(C)=C(\C=C\c1ccccc1)OC` [9-METHOXYSTROBILURIN A]: the Inhibition zone in the experiment with Aspergillus fumigatus [1] was 16 mm; with Aspergillus fumigatus [2], 28 mm; in the experiment with Aspergillus fumigatus [3], 38 mm; in the experiment with Candida albicans [4], “Slightly Effective”; in the experiment on Candida albicans [5], 32 mm; with Candida albicans [6], 42 mm. In addition, the Inhibition zone stood at 33 mm in the experiment with Penicillium citrinum [10]; 19 mm with Penicillium citrinum [11]; 23 mm in the experiment with Penicillium citrinum [12]; 44 mm in the experiment on Saccharomyces cerevisiae [13]; 13 mm in the experiment with Saccharomyces cerevisiae [14]; 39 mm in the experiment with Saccharomyces cerevisiae [15]. Besides, the Inhibition zone result with Fusarium solani [7], in the experiment on Fusarium solani [8] and in the experiment with Fusarium solani [9] was “inactive” each time.
